Test results from ChEMBL document CHEMBL2169863, “Discovery, structure-activity relationship, and biological evaluation of noninhibitory small molecule chaperones of glucocerebrosidase” (J Med Chem, 2012).
Activity calls are given as the source filed them. Unless noted, the calls are words filed in the database; no cut-off is given here.

Assays:
Liver [1] = experiment: Half life in C57BL/6 mouse liver at 50 mg/kg, ip; assay type: ADME, organism-based; set-up: dose 50 mg/kg, route intraperitoneal; conditions: in vivo
In short: (§1)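 Male C57BL/6 mice, 18−26 g, given a single ip dose of 50 mpk in 20% PEG 400 + 80% (20% HP-β-CD). Plasma, brain and liver were sampled, and brain and liver were homogenized in 3 volumes of PBS pH 7.4 (dilution factor 4). Analysis was by LC−MS/MS. Mean profiles N = 3.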

Liver [2] = experiment: Cmax in C57BL/6 mouse liver at 50 mg/kg, ip; assay type: ADME, organism-based; set-up: dose 50 mg/kg, route intraperitoneal; conditions: in vivo; in short: as §1
[3] = system: T1, Lysosomal acid glucosylceramidase (Homo sapiens), P04062 [N409S]; experiment: Activation of Glucocerebrosidase N370S/N370S mutant translocation to lysosome in Gaucher patient dermal fibroblasts incubated for 6 days by LAMP2 colocalization-based laser scanning confocal microscopic analysis relative to vehicle-treated control
T1 sequence (whole entry): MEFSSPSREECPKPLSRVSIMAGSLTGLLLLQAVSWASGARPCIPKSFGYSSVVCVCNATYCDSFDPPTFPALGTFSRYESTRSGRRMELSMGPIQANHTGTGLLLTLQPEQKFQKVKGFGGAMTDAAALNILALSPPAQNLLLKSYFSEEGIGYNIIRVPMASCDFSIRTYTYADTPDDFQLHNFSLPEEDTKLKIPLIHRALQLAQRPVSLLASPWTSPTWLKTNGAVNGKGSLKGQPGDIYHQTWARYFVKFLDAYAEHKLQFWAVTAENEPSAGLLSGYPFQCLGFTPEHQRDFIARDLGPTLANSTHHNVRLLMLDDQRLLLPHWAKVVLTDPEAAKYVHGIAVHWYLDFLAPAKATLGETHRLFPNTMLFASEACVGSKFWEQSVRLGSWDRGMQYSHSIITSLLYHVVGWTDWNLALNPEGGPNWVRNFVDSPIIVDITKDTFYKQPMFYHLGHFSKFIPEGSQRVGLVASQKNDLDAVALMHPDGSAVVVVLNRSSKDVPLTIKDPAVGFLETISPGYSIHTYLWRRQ
In short: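 N370S/N370S Gaucher dermal fibroblasts were treated 6 days at 1, 5 or 25 μM, with DMSO vehicle control. Cells were fixed in 3% paraformaldehyde, permeabilized with Triton-X and stained with anti-GCase R386 (Alexa555), anti-LAMP-2 (Alexa488) and DAPI. Confocal imaging used constant laser settings, scoring GCase/LAMP-2 colocalization.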

[4] = system: T1, Lysosomal acid glucosylceramidase (Homo sapiens), P04062 [N409S]; experiment: Activation of glucocerebrosidase N370S mutant using 4-methylumbelliferone-beta-Glc as substrate incubated for 5 mins prior to substrate addition measured after 30 to 45 mins by HPLC analysis
In short: (§2)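 N370S/N370S patient spleen homogenate at 140 μg/well. Compound was tested at 9 concentrations, 1:2 dilutions from 50 μM. Substrate was 2 mM 4MU-Glc or the C12-BODIPY substrate at 25 μM; other conditions as the plate assay. Stopped reactions were separated on C18 HPLC with fluorescence detection: 4MU at 365/440 nm, C12-BODIPY-Cer at 506/540 nm.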

[5] = Activation of alpha-galactosidase using 4-MU-alpha-galactose as substrate
Liver [6] = experiment: AUC (infinity) in C57BL/6 mouse liver at 50 mg/kg, ip; assay type: ADME, organism-based; set-up: time infinity, dose 50 mg/kg, route intraperitoneal; conditions: in vivo; in short: as §1
Brain [7] = experiment: Tmax in C57BL/6 mouse brain at 50 mg/kg, ip; assay type: ADME, organism-based; set-up: dose 50 mg/kg, route intraperitoneal; conditions: in vivo; in short: as §1
Liver [8] = experiment: Metabolic stability in CD1 mouse liver microsomes assessed as compound remaining at 1 uM after 60 mins by LC/MS/MS analysis in presence of NADPH; assay type: ADME, Microsome; conditions: 1 h
In short: (§3)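 Compound at 1 μM was incubated in duplicate with CD-1 mouse liver microsomes at 37 °C in 100 mM potassium phosphate pH 7.4 with 3 mM MgCl₂, with or without 2 mM NADPH, for 60 min. Reaction was quenched in cold acidified MeCN with internal standard. Parent was quantified by LC−MS/MS as percent of time zero.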

[9] = Ratio of AUClast in brain to AUClast in plasma in C57BL/6 mouse at 50 mg/kg, ip; assay type: ADME, organism-based; set-up: dose 50 mg/kg, route intraperitoneal; in short: as §1
Brain [10] = experiment: AUClast in C57BL/6 mouse brain at 50 mg/kg, ip; assay type: ADME, organism-based; set-up: dose 50 mg/kg, route intraperitoneal, time 0 - last; conditions: in vivo; in short: as §1
Brain [11] = experiment: Cmax in C57BL/6 mouse brain at 50 mg/kg, ip; assay type: ADME, organism-based; set-up: dose 50 mg/kg, route intraperitoneal; conditions: in vivo; in short: as §1
Liver [12] = experiment: Ratio of AUClast in liver to AUClast in plasma in C57BL/6 mouse at 50 mg/kg, ip; assay type: ADME, organism-based; set-up: dose 50 mg/kg, route intraperitoneal; conditions: other tissue; in short: as §1
Caco-2 = experiment: Apparent permeability of the compound from apical to basal side of human Caco2 cells after 2 hrs; assay type: ADME, cell-based; conditions: caco-2, 2 h
In short: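 Caco-2 monolayers were grown 3 weeks, with integrity checked by Lucifer yellow. Compound was added apically (pH 6.5 HBSS/HEPES/glucose buffer) or basolaterally (pH 7.4) and incubated 2 h. Transfer was quantified by LC−MS/MS and expressed as P_app. Efflux ratio is P_app B→A over A→B.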

[13] = system: T1, Lysosomal acid glucosylceramidase (Homo sapiens), P04062 [N409S]; experiment: Activation of wild type glucocerebrosidase translocation to lysosome in human dermal fibroblast isolated from N370S carrier incubated for 6 days by LAMP2 co-localization-based laser scanning confocal microscopic analysis relative to vehicle-treated control
[14] = target: Lysosomal alpha-glucosidase (Homo sapiens) (UniProt P10253); experiment: Activation of alpha-glucosidase using 4-MU-alpha-glucose as substrate
Brain [15] = experiment: AUC (infinity) in C57BL/6 mouse brain at 50 mg/kg, ip; assay type: ADME, organism-based; set-up: dose 50 mg/kg, route intraperitoneal, time infinity; conditions: in vivo; in short: as §1
Liver [16] = experiment: Metabolic stability in CD1 mouse liver microsomes assessed as compound remaining at 1 uM after 60 mins by LC/MS/MS analysis in absence of NADPH; assay type: ADME, Microsome; conditions: 1 h; in short: as §3
[17] = Cytotoxicity against human dermal fibroblasts expressing GCase N370S/N370S mutant at 5 uM after 6 days; assay type: cell-based; conditions: fibroblast, 144 h
In short: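 Fibroblasts of the stated genotype were seeded at 5000 cells/well. After 1 day they were switched to OPTI-MEM with 5% FBS and treated 6 days with compound. Viability was read by CellTiter-Glo luminescence on a parallel plate.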

Brain [18] = experiment: Half life in C57BL/6 mouse brain at 50 mg/kg, ip; assay type: ADME, organism-based; set-up: dose 50 mg/kg, route intraperitoneal; conditions: in vivo; in short: as §1
[19] = system: T1, Lysosomal acid glucosylceramidase (Homo sapiens), P04062 [N409S]; experiment: Activation of glucocerebrosidase N370S mutant using C12-BODIPY-GlcCer as substrate assessed as half-maximal activation concentration incubated for 5 mins prior to substrate addition measured after 30 to 45 mins by HPLC analysis; in short: as §2
Plasma = experiment: AUC (infinity) in C57BL/6 mouse plasma at 50 mg/kg, ip; assay type: ADME, organism-based; set-up: time infinity, dose 50 mg/kg, route intraperitoneal; conditions: in vivo; in short: as §1

- t1/2 (Liver [1]): 28.9 h
- Cmax (Liver [2]): 17.3 µM
- Activity [3]: Active
- Activity [4]: Dose-dependent effect
- Activity [5]: inactive
- AUC (Liver [6]): 105000 ng·h/mL
- Tmax (Brain [7]): 0.25 h
- Stability (Liver [8]): 45%
- Ratio AUC [9]: 290%
- AUClast (Brain [10]): 1260 ng·h/mL
- Cmax (Brain [11]): 2.76 µM
- Ratio AUC (Liver [12]): 12512%
- Papp (Caco-2): 6 ×10⁻⁶ cm/s
- Activity [13]: Active
- Activity [14]: inactive
- AUC (Brain [15]): 1390 ng·h/mL
- Stability (Liver [16]): 42%
- t1/2 (Brain [18]): 18.2 h
- Activity [19]: inactive
- AUC (Plasma): 474 ng·h/mL
Structure (SMILES): C#Cc1ccc(NC(=O)c2cnn3c(C)cc(C)nc23)cc1
- Activity [17]: Non-toxic
